Experimental data as given in ChEMBL document CHEMBL5724801, “EUbOPEN Chemogenomics Library - Multiplex” (2024).
Values joined by “and” are separate entries in the source; they are usually repeats but may differ in a detail not shown here. Identical values can stand only once.

Tested on: U2OS
Assay: Multiplex assay against U2OS
Assay type: toxicity, cell-based
Conditions: human
In short: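 Compound was added to live cells that had been stained at seeding with Hoechst33342, BioTracker Green Microtubule Cytoskeleton Dye, MitoTracker Red and Annexin V Alexa Fluor 680, and imaging followed on a CQ1 microscope at 37°C and 5% CO2. CellPathfinder machine-learning gating divided cells into Hoechst high-intensity objects or normal cells, normal cells into healthy, pyknosed or fragmented nuclei, and pyknosed cells into mitotic or apoptotic. Tubulin, mitochondrial-mass and membrane-permeability phenotypes are per cents of healthy-nucleus cells.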

[1] = 12 h, 1 µM, compound concentration 1 uM
[2] = 12 h, 10 µM, compound concentration 10 uM
[3] = 24 h, 1 µM, compound concentration 1 uM
[4] = 24 h, 10 µM, compound concentration 10 uM
[5] = 48 h, 1 µM, compound concentration 1 uM
[6] = 48 h, 10 µM, compound concentration 10 uM

Structure (SMILES): COc1ccc2[nH]c(I)c(CCNC(C)=O)c2c1 [IODOMELATONIN]
- Population Apoptotic (%) [1]: 68% and 37%
- Population Fragmented Nuclei (%) [1]: 19% and 11%
- Population Healthy Nuclei (%) [1]: 74% and 83%
- Population Hoechst High Intensity Objects (%) [1]: 2% and 0%
- Population Membrane Permeable-Phenotype (%) [1]: 4% and 5%
- Population Mitochondria Different-Phenotype (%) [1]: 3% and 1%
- Population Mitotic Cells (%) [1]: 31% and 62%
- Population Normal (%) [1]: 97% and 99%
- Population Pyknosed Nuclei (%) [1]: 5%
- Population Tubulin-Different-Phenotype (%) [1]: 1% and 2%
- Total Cell Count [1]: 282 and 156
- Population Apoptotic (%) [2]: 77% and 80%
- Population Fragmented Nuclei (%) [2]: 25% and 41%
- Population Healthy Nuclei (%) [2]: 64% and 54%
- Population Hoechst High Intensity Objects (%) [2]: 3% and 0%
- Population Membrane Permeable-Phenotype (%) [2]: 2% and 10%
- Population Mitochondria Different-Phenotype (%) [2]: 1% and 6%
- Population Mitotic Cells (%) [2]: 22% and 20%
- Population Normal (%) [2]: 96% and 99%
- Population Pyknosed Nuclei (%) [2]: 9% and 3%
- Population Tubulin-Different-Phenotype (%) [2]: 1% and 2%
- Total Cell Count [2]: 231 and 134
- Population Apoptotic (%) [3]: 86% and 80%
- Population Fragmented Nuclei (%) [3]: 16% and 15%
- Population Healthy Nuclei (%) [3]: 75% and 78%
- Population Hoechst High Intensity Objects (%) [3]: 1%
- Population Membrane Permeable-Phenotype (%) [3]: 3% and 8%
- Population Mitochondria Different-Phenotype (%) [3]: 1% and 0%
- Population Mitotic Cells (%) [3]: 13% and 20%
- Population Normal (%) [3]: 98%
- Population Pyknosed Nuclei (%) [3]: 8% and 5%
- Population Tubulin-Different-Phenotype (%) [3]: 2%
- Total Cell Count [3]: 354 and 179
- Population Apoptotic (%) [4]: 95% and 88%
- Population Fragmented Nuclei (%) [4]: 25% and 34%
- Population Healthy Nuclei (%) [4]: 66% and 59%
- Population Hoechst High Intensity Objects (%) [4]: 1%
- Population Membrane Permeable-Phenotype (%) [4]: 4% and 7%
- Population Mitochondria Different-Phenotype (%) [4]: 1% and 5%
- Population Mitotic Cells (%) [4]: 4% and 11%
- Population Normal (%) [4]: 98%
- Population Pyknosed Nuclei (%) [4]: 8% and 5%
- Population Tubulin-Different-Phenotype (%) [4]: 1% and 2%
- Total Cell Count [4]: 273 and 153
- Population Apoptotic (%) [5]: 92% and 86%
- Population Fragmented Nuclei (%) [5]: 12% and 13%
- Population Healthy Nuclei (%) [5]: 79% and 81%
- Population Hoechst High Intensity Objects (%) [5]: 1%
- Population Membrane Permeable-Phenotype (%) [5]: 5% and 4%
- Population Mitochondria Different-Phenotype (%) [5]: 2%
- Population Mitotic Cells (%) [5]: 7% and 13%
- Population Normal (%) [5]: 98%
- Population Pyknosed Nuclei (%) [5]: 7% and 5%
- Population Tubulin-Different-Phenotype (%) [5]: 3%
- Total Cell Count [5]: 509 and 284
- Population Apoptotic (%) [6]: 97% and 100%
- Population Fragmented Nuclei (%) [6]: 21% and 29%
- Population Healthy Nuclei (%) [6]: 68% and 65%
- Population Hoechst High Intensity Objects (%) [6]: 2% and 0%
- Population Membrane Permeable-Phenotype (%) [6]: 5% and 7%
- Population Mitochondria Different-Phenotype (%) [6]: 0% and 5%
- Population Mitotic Cells (%) [6]: 2% and 0%
- Population Normal (%) [6]: 97% and 99%
- Population Pyknosed Nuclei (%) [6]: 9% and 5%
- Population Tubulin-Different-Phenotype (%) [6]: 2% and 4%
- Total Cell Count [6]: 373 and 209

Structure (SMILES): O=C(NCCN1CCC(n2c(=O)[nH]c3cc(Cl)ccc32)CC1)c1ccc(F)cc1 [HALOPEMIDE]
- Population Apoptotic (%) [1]: 95% and 50%
- Population Fragmented Nuclei (%) [1]: 24% and 13%
- Population Healthy Nuclei (%) [1]: 65% and 79%
- Population Hoechst High Intensity Objects (%) [1]: 1% and 0%
- Population Membrane Permeable-Phenotype (%) [1]: 6% and 7%
- Population Mitochondria Different-Phenotype (%) [1]: 1% and 2%
- Population Normal (%) [1]: 98% and 100%
- Population Pyknosed Nuclei (%) [1]: 10% and 7%
- Population Tubulin-Different-Phenotype (%) [1]: 2% and 3%
- Total Cell Count [1]: 209 and 105
- Population Apoptotic (%) [2]: 68% and 61%
- Population Fragmented Nuclei (%) [2]: 19% and 12%
- Population Healthy Nuclei (%) [2]: 65% and 78%
- Population Hoechst High Intensity Objects (%) [2]: 4% and 1%
- Population Membrane Permeable-Phenotype (%) [2]: 23% and 26%
- Population Mitochondria Different-Phenotype (%) [2]: 11% and 32%
- Population Mitotic Cells (%) [2]: 31% and 38%
- Population Normal (%) [2]: 95% and 98%
- Population Pyknosed Nuclei (%) [2]: 15% and 8%
- Population Tubulin-Different-Phenotype (%) [2]: 15% and 27%
- Total Cell Count [2]: 244 and 152
- Population Apoptotic (%) [3]: 91% and 81%
- Population Fragmented Nuclei (%) [3]: 22% and 15%
- Population Healthy Nuclei (%) [3]: 68% and 72%
- Population Hoechst High Intensity Objects (%) [3]: 1% and 0%
- Population Membrane Permeable-Phenotype (%) [3]: 6% and 10%
- Population Mitochondria Different-Phenotype (%) [3]: 1% and 3%
- Population Mitotic Cells (%) [3]: 8% and 18%
- Population Normal (%) [3]: 98% and 99%
- Population Pyknosed Nuclei (%) [3]: 9% and 12%
- Population Tubulin-Different-Phenotype (%) [3]: 1% and 8%
- Total Cell Count [3]: 241 and 132
- Population Apoptotic (%) [4]: 75% and 63%
- Population Fragmented Nuclei (%) [4]: 17% and 16%
- Population Healthy Nuclei (%) [4]: 64% and 71%
- Population Hoechst High Intensity Objects (%) [4]: 2% and 3%
- Population Membrane Permeable-Phenotype (%) [4]: 15% and 26%
- Population Mitochondria Different-Phenotype (%) [4]: 10% and 23%
- Population Mitotic Cells (%) [4]: 25% and 36%
- Population Normal (%) [4]: 97% and 96%
- Population Pyknosed Nuclei (%) [4]: 18% and 12%
- Population Tubulin-Different-Phenotype (%) [4]: 7% and 21%
- Total Cell Count [4]: 271 and 159
- Population Apoptotic (%) [5]: 68% and 95%
- Population Fragmented Nuclei (%) [5]: 16% and 17%
- Population Healthy Nuclei (%) [5]: 75% and 69%
- Population Hoechst High Intensity Objects (%) [5]: 2% and 1%
- Population Membrane Permeable-Phenotype (%) [5]: 4% and 9%
- Population Mitochondria Different-Phenotype (%) [5]: 2% and 5%
- Population Normal (%) [5]: 97% and 98%
- Population Pyknosed Nuclei (%) [5]: 7% and 12%
- Population Tubulin-Different-Phenotype (%) [5]: 2% and 6%
- Total Cell Count [5]: 337 and 187
- Population Apoptotic (%) [6]: 81% and 77%
- Population Fragmented Nuclei (%) [6]: 15% and 13%
- Population Healthy Nuclei (%) [6]: 69% and 67%
- Population Hoechst High Intensity Objects (%) [6]: 3% and 6%
- Population Membrane Permeable-Phenotype (%) [6]: 10% and 16%
- Population Mitochondria Different-Phenotype (%) [6]: 5% and 12%
- Population Mitotic Cells (%) [6]: 18% and 22%
- Population Normal (%) [6]: 96% and 93%
- Population Pyknosed Nuclei (%) [6]: 14% and 18%
- Population Tubulin-Different-Phenotype (%) [6]: 5% and 6%
- Total Cell Count [6]: 382 and 197
